Measurements: ChEMBL document CHEMBL2346661, “Improved guanide compounds which bind the CXCR4 co-receptor and inhibit HIV-1 infection” (Bioorg Med Chem Lett, 2013)
One block for each compound: values may come before it. Calls of active or inactive are those of the source. No cut-off for these calls is given here.

Columns and labels:
MDA-MB-231 = assay: Cytotoxicity against human MDA-MB-231 cells expressing CXCR4 after 48 to 72 hrs by MTS assay; format: cell-based
Summary of the method: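 MDA-MB-231 breast cancer cells (CXCR4-expressing) exposed to compound for 48 to 72 h; viability by MTS dye reduction (CellTiter 96 Aqueous non-radioactive proliferation assay), run per manufacturer's protocol.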

[1] = target: T1, C-X-C chemokine receptor type 4 (Homo sapiens, UniProt P61073); assay: Inhibition of anti-CXCR4 mAb-44716 binding to CXCR4 in human H9 cells at 1 uM incubated for 20 mins prior to mAbs-44716 addition measured after 1 hr by flow cytometric analysis; format: cell-based
Summary of the method: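 H9 cells held 20 min at 4°C with […] compound in PBS/BSA/azide. Anti-CXCR4 mAb 44716 or an isotype control (anti-ricin RAC18) then added to 1 μg/ml for 1 h at 4°C. Washed, stained with Alexa 488 anti-mouse IgG for 1 h at 4°C, then fixed in 2% paraformaldehyde. Flow cytometry on 10,000 events; % inhibition from median fluorescence intensity.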

[2] = target: T1, C-X-C chemokine receptor type 4; assay: Inhibition of T-140 binding to CXCR4 (unknown origin) expressed in dog Cf2Th cells incubated for 30 mins prior to T-140 addition measured after 30 mins by fluorescence assay; format: cell-based
[3] = test system: Human immunodeficiency virus 1; assay: Antiviral activity against R5 tropic HIV1 infected in human TZM-bl cells; format: functional, organism-based
[4] = test system: Human immunodeficiency virus 1; assay: Antiviral activity against X4 tropic HIV1 BZ-167 infected in human TZM-bl cells assessed as neutralization of viral infectivity at 50 to 100 nM incubated 1 hr prior to viral infection measured after 72 hrs by luciferase reporter gene assay; format: functional, organism-based
H9 = assay: Cytotoxicity against human H9 cells up to 4 uM after 72 hrs by MTS assay; format: cell-based; details: h9, 72 h
Summary of the method: (§1)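 Cultures of TZM-bl, H9, or PHA blasts exposed to compound at concentrations up to 4 μM; MTS dye reduction measured at 72 h.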

[5] = target: T-cell surface glycoprotein CD4 (Homo sapiens) (UniProt P01730); assay: Inhibition of anti-CD4 mAb sim-2 binding to CD4 in human H9 cells at 0.1 to 10 uM incubated for 20 mins prior to mAb sim-2 addition measured after 1 hr by flow cytometric analysis; format: cell-based
Summary of the method: (§2)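 H9 cells or primary PHA-induced T-cell blasts pre-incubated 20 min at 4°C with a range of compound concentrations in PBS/1% BSA/0.01% sodium azide. mAb 12G5 (anti-CXCR4) or Sim.2 (anti-CD4) then added to 1 μg/ml for 1 h at 4°C. Detection with Alexa Fluor 488 goat anti-mouse IgG at 2 μg/ml for 1 h, then 2% paraformaldehyde fixation. Flow cytometry on 10,000 events; % inhibition from median fluorescence intensity against no-drug and no-Ab controls.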

[6] = target: T1, C-X-C chemokine receptor type 4; assay: Inhibition of anti-CXCR4 mAb-12G5 binding to CXCR4 in PHA-induced human T cells at 0.1 to 10 uM incubated for 20 mins prior to mAbs-12G5 addition measured after 1 hr by flow cytometric analysis; format: cell-based; details: T-cell; summary of the method: as §2
[7] = target: T1, C-X-C chemokine receptor type 4; assay: Inhibition of anti-CXCR4 mAb-12G5 binding to CXCR4 in human H9 cells at 3 uM incubated for 20 mins prior to mAbs-12G5 addition measured after 1 hr by flow cytometric analysis; format: cell-based
Summary of the method: (§3)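 H9 cells pre-incubated at 4°C with […] compound in PBS/BSA/azide, then stained with anti-CXCR4 mAb 12G5, 44708, 44716 or 44717 at 1 μg/ml for 1 h. Detection with Alexa 488 anti-mouse IgG, then 2% paraformaldehyde fixation. Flow cytometry on 10,000 events; % inhibition from median fluorescence intensity.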

[8] = target: T1, C-X-C chemokine receptor type 4; assay: Inhibition of anti-CXCR4 mAb-44708 binding to CXCR4 in human H9 cells at 3 uM incubated for 20 mins prior to mAb-44708 addition measured after 1 hr by flow cytometric analysis; format: cell-based; summary of the method: as §3
[9] = test system: Human immunodeficiency virus 1; assay: Antiviral activity against X4 tropic HIV1 isolate 92-UG-029 infected in human TZM-bl cells assessed as neutralization of viral infectivity at 50 to 100 nM incubated 1 hr prior to viral infection measured after 72 hrs by luciferase reporter gene assay; format: functional, organism-based
[10] = target: T1, C-X-C chemokine receptor type 4; assay: Inhibition of anti-CXCR4 mAb-12G5 binding to CXCR4 in human H9 cells at 0.1 to 10 uM incubated for 20 mins prior to mAbs-12G5 addition measured after 1 hr by flow cytometric analysis; format: cell-based; summary of the method: as §2
[11] = target: T-cell surface glycoprotein CD4 (Homo sapiens) (UniProt P01730); assay: Inhibition of anti-CD4 mAb sim-2 binding to CD4 in PHA-induced human T cells at 0.1 to 10 uM incubated for 20 mins prior to mAb sim-2 addition measured after 1 hr by flow cytometric analysis; format: cell-based; summary of the method: as §2
[12] = target: T1, C-X-C chemokine receptor type 4; assay: Inhibition of anti-CXCR4 mAb-44717 binding to CXCR4 in human H9 cells at 3 uM incubated for 20 mins prior to mAb-44717 addition measured after 1 hr by flow cytometric analysis; format: cell-based; summary of the method: as §3
[13] = test system: Human immunodeficiency virus 1; assay: Antiviral activity against X4 tropic HIV1 NL4-3 infected in human TZM-bl cells assessed as neutralization of viral infectivity at 50 to 100 nM incubated 1 hr prior to viral infection measured after 72 hrs by luciferase reporter gene assay; format: functional, organism-based
[14] = Cytotoxicity against PHA-induced human T cells up to 4 uM after 72 hrs by MTS assay; format: cell-based; details: t-cell; summary of the method: as §1
[15] = test system: Human immunodeficiency virus 1; assay: Antiviral activity against X4 tropic HIV1 isolate 92-HT-599 infected in human TZM-bl cells assessed as neutralization of viral infectivity at 50 to 100 nM incubated 1 hr prior to viral infection measured after 72 hrs by luciferase reporter gene assay; format: functional, organism-based
[16] = target: T1, C-X-C chemokine receptor type 4; assay: Inhibition of anti-CXCR4 mAb-44716 binding to CXCR4 in human H9 cells at 3 uM incubated for 20 mins prior to mAbs-44716 addition measured after 1 hr by flow cytometric analysis; format: cell-based; summary of the method: as §3
[17] = Cytotoxicity against human TZM-bl cells up to 4 uM after 72 hrs by MTS assay; format: cell-based; summary of the method: as §1

T1 sequence (P61073 whole entry): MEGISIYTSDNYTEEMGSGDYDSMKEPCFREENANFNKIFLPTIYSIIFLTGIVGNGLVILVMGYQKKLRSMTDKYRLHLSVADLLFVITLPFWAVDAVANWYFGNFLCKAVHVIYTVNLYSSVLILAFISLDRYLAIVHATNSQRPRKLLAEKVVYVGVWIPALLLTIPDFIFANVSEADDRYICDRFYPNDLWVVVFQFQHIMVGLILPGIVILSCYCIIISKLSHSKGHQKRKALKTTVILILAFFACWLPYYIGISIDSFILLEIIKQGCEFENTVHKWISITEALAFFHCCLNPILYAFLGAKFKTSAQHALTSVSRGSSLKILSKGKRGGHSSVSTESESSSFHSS

inhibition [1]: Active
IC50 [2]: 0.18 µM
Structure (SMILES): N=C(NCCCNCCCCNCCCNC(=N)Nc1cccc2ccccc12)Nc1cccc2ccccc12
CC50 (MDA-MB-231): 300 µM

IC50 [2]: 0.093 µM
Structure (SMILES): NC(=NCCCNCCCCN(CCCN=C(N)Nc1ccc2ccccc2c1)C(N)=Nc1ccc2ccccc2c1)Nc1ccc2ccccc2c1
CC50 (MDA-MB-231): 15 µM

IC50 [2]: 0.28 µM
Structure (SMILES): N=C(Nc1ccccc1)N(CCCCN=C(N)Nc1ccccc1)CCCN=C(N)Nc1ccccc1
CC50 (MDA-MB-231): 510 µM

IC50 [2]: 0.26 µM
Structure (SMILES): N=C(NCCCCNCCCNC(=N)Nc1ccccc1)Nc1ccccc1
CC50 (MDA-MB-231): > 1000 µM

IC50 [2]: 0.062 µM
Structure (SMILES): NC(=NCCCCNCCCN=C(N)Nc1ccc2ccccc2c1)Nc1ccc2ccccc2c1
CC50 (MDA-MB-231): 76 µM

inhibition [1]: Active
IC50 [2]: 0.11 µM
Structure (SMILES): N=C(NCCCNCCCCNCCCNC(=N)Nc1ccc2ccccc2c1)Nc1ccc2ccccc2c1
CC50 (MDA-MB-231): 17 µM
Activity [3]: inactive

inhibition [5]: inactive
inhibition [6]: Active
inhibition [1]: Active
inhibition [7]: Active
inhibition [8]: Active
inhibition [10]: Active
IC50 [2]: 0.04 µM
inhibition [11]: inactive
inhibition [12]: Active
inhibition [16]: Active
Structure (SMILES): N=C(NCCCNCCCCN(CCCNC(=N)Nc1cccc2ccccc12)C(=N)Nc1cccc2ccccc12)Nc1cccc2ccccc12
Activity [4]: Active
Activity (H9): Non-toxic
CC50 (MDA-MB-231): 18 µM
Activity [9]: Active
Activity [3]: inactive
Activity [13]: Active
Activity [14]: Non-toxic
Activity [15]: Active
Activity [17]: Non-toxic

inhibition [6]: inactive
inhibition [7]: inactive
inhibition [8]: inactive
inhibition [10]: inactive
inhibition [12]: inactive
inhibition [16]: inactive
Structure (SMILES): NCCCNCCCCNCCCN

Structure (SMILES): N=C(NCCCCNCCCNC(=N)Nc1ccc2ccccc2c1)Nc1ccc2ccccc2c1
Activity [3]: inactive

IC50 [2]: 0.19 µM
Structure (SMILES): N=C(NCCCCN(CCCNC(=N)Nc1ccc2ccccc2c1)C(=N)Nc1ccc2ccccc2c1)Nc1ccc2ccccc2c1

IC50 [2]: 0.22 µM
Structure (SMILES): N=C(NCCCCNCCCNC(=N)Nc1cccc2ccccc12)Nc1cccc2ccccc12
CC50 (MDA-MB-231): 120 µM

IC50 [2]: 0.38 µM
Structure (SMILES): N=C(NCCCN(CCCCN(CCCNC(=N)Nc1cccc2ccccc12)C(=N)Nc1cccc2ccccc12)C(=N)Nc1cccc2ccccc12)Nc1cccc2ccccc12
CC50 (MDA-MB-231): 7.3 µM

IC50 [2]: 0.11 µM
Structure (SMILES): NC(=NCCCCN(CCCN=C(N)Nc1cccc2ccccc12)C(N)=Nc1cccc2ccccc12)Nc1cccc2ccccc12

IC50 [2]: 0.51 µM
Structure (SMILES): N=C(Nc1ccccc1)N(CCCCN(CCCN=C(N)Nc1ccccc1)C(N)=Nc1ccccc1)CCCNC(N)=Nc1ccccc1
CC50 (MDA-MB-231): > 100 µM

inhibition [1]: Active
Structure (SMILES): N=C(NCCCNCCCCN(CCCNC(=N)Nc1ccc2ccccc2c1)C(=N)Nc1ccc2ccccc2c1)Nc1ccc2ccccc2c1
Activity [3]: inactive

IC50 [2]: 0.3 µM
Structure (SMILES): N=C(NCCCN(CCCCN(CCCNC(=N)Nc1ccc2ccccc2c1)C(=N)Nc1ccc2ccccc2c1)C(=N)Nc1ccc2ccccc2c1)Nc1ccc2ccccc2c1
CC50 (MDA-MB-231): 20 µM
